Measurements reported in article PMC2911241 (Letters in drug design & discovery, 2010).

Experiments:
[1] = tested on: human chronic myelogenous K562 leukemia cells; test: Cell proliferation analysis, K562 cells; type: cell-based; conditions: for IC50: Homo sapiens, K562, 24 h, read-out: IC50 K562
Outline: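 K562 cells grown in RPMI 1640 with 10% FCS, 2 mM L-glutamine, […] and penicillin/streptomycin at 37°C, 5% CO2. DMSO stocks (1 mg/mL) diluted in medium. Cells (1×10^4/well) exposed to increasing concentrations for 24 h at 37°C, then counted electronically. IC50 is 50% growth inhibition vs untreated controls. Duplicate cultures per concentration, repeated experiments, mean ± SE.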

[2] = tested on: murine lymphocytic L1210 leukemia cells; test: Cell proliferation analysis, L1210 cells; type: cell-based; conditions: for IC50: Mus musculus, L1210, 24 h, read-out: IC50 L1210
Outline: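 Murine L1210 cells maintained at 1×10^6 cells/mL in RPMI 1640 with 10% FCS, 2 mM L-glutamine, […] and penicillin/streptomycin (37 °C, 5% CO2). DMSO stocks (1 mg/mL) diluted in medium. 1×10^4 cells/well exposed to increasing concentrations for 24 h at 37 °C; cell number/mL counted on a Coulter counter. IC50 relative to untreated controls, duplicate cultures per concentration, mean ± SE of ≥3 independent experiments.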

tubulin = test: Inhibition of [3H]colchicine binding to tubulin; conditions: combretastatin A-4 at 1 μM; generally observed
Outline: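 Purified tubulin incubated with [3H]colchicine and test compound for 10 min at 37 °C. Read-out is percent inhibition of radiolabelled colchicine binding. Combretastatin A-4 served as reference at 1 μM.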

| IC50 [1] [nM] | SMILES | IC50 [2] [nM] | other results |
| --- | --- | --- | --- |
| 630 ± 40 | COc1cc(C(=O)c2sc3ccccc3c2NC(C)=O)cc(OC)c1OC [Compound 3q, N-[2-(3,4,5-Trimethoxybenzoyl)-1-benzothien-3-yl] acetamide] | – | – |
| > 100000 | COc1cc(C(=O)c2oc3c(OC)cccc3c2NC(=O)CBr)cc(OC)c1OC [Compound 3o, 2-Bromo-N-[7-methoxy-2-(3,4,5-trimethoxybenzoyl)-1-benzofuran-3-yl]acetamide] | – | – |
| 580 ± 30 | C=C(Br)C(=O)Nc1c(C(=O)c2cc(OC)c(OC)c(OC)c2)sc2ccccc12 [Compound 5e, 2-Bromo-N-[2-(3,4,5-trimethoxybenzoyl)-1-benzothien-3-yl]acrylamide] | – | – |
| 82700 ± 5600 | COc1cc(C(=O)c2oc3c(OC)cccc3c2NC(=O)CCl)cc(OC)c1OC [Compound 3n, 2-Chloro-N-[7-methoxy-2-(3,4,5-trimethoxybenzoyl)-1-benzofuran-3-yl]acetamide] | – | – |
| 31400 ± 1000 | COc1cc(C(=O)c2oc3ccccc3c2NC(=O)CO[N+](=O)[O-])cc(OC)c1OC [Compound 4a, 2-Oxo-2-{[2-(3,4,5-trimethoxybenzoyl)-1-benzofuran-3-yl]amino}ethyl nitrate] | – | – |
| 50 ± 10 | COc1cc(C(=O)c2sc3c(C)cccc3c2NC(=O)CO[N+](=O)[O-])cc(OC)c1OC [Compound 4d, 2-{[7-Methyl-2-(3,4,5-trimethoxybenzoyl)-1-benzothien-3-yl]amino}-2-oxoethyl nitrate] | – | fold more potent than 4c ([2]; against L1210 cells): about 5 fold |
| 48100 ± 2600 | COc1cc(C(=O)c2oc3c(OC)cccc3c2NC(C)=O)cc(OC)c1OC [Compound 3m, N-[7-Methoxy-2-(3,4,5-trimethoxybenzoyl)-1-benzofuran-3-yl]acetamide] | – | – |
| 80 | COc1cc(C(=O)c2sc3cc(C)ccc3c2NC(=O)CCl)cc(OC)c1OC [Compound 3v, 2-Chloro-N-[6-methyl-2-(3,4,5-trimethoxybenzoyl)-1-benzothien-3-yl]acetamide] | – | – |
| 500 ± 80 | COc1cc(C(=O)c2sc3cc(C)ccc3c2NC(=O)CBr)cc(OC)c1OC [Compound 3w, 2-Bromo-N-[6-methyl-2-(3,4,5-trimethoxybenzoyl)-1-benzothien-3-yl]acetamide] | – | – |
| 550 ± 10 | COc1cc(C(=O)c2sc3c(C)cccc3c2NC(=O)CI)cc(OC)c1OC [Compound 3ab, 2-Iodo-N-[7-methyl-2-(3,4,5-trimethoxybenzoyl)-1-benzothien-3-yl]acetamide] | – | – |
| 60900 ± 2400 | COc1ccc2oc(C(=O)c3cc(OC)c(OC)c(OC)c3)c(NC(=O)CCl)c2c1 [Compound 3f, 2-Chloro-N-[5-methoxy-2-(3,4,5-trimethoxy-benzoyl)-1-benzofuran-3-yl]acetamide] | – | – |
| 700 ± 10 | COc1cc(C(=O)c2sc3cc(C)ccc3c2NC(C)=O)cc(OC)c1OC [Compound 3u, N-[6-Methyl-2-(3,4,5-trimethoxybenzoyl)-1-benzothien-3-yl]acetamide] | – | – |
| 25900 ± 2300 | C=C(Br)C(=O)Nc1c(C(=O)c2cc(OC)c(OC)c(OC)c2)oc2cc(OC)ccc12 [Compound 5c, 2-Bromo-N-[6-methoxy-2-(3,4,5-trimethoxybenzoyl)-1-benzofuran-3-yl]acrylamide] | – | – |
| 550 ± 50 | COc1cc(C(=O)c2sc3ccccc3c2NC(=O)CO[N+](=O)[O-])cc(OC)c1OC [Compound 4b, 2-Oxo-2-{[2-(3,4,5-trimethoxybenzoyl)-1-benzothien-3-yl]amino}ethyl nitrate] | – | – |
| > 100000 | COc1cc(C(=O)c2oc3ccccc3c2NC(C)=O)cc(OC)c1OC [Compound 3a, N-[2-(3,4,5-Trimethoxybenzoyl)-1-benzofuran-3-yl]acetamide] | – | – |
| 58100 ± 1300 | COc1ccc2oc(C(=O)c3cc(OC)c(OC)c(OC)c3)c(NC(C)=O)c2c1 [Compound 3e, N-[5-Methoxy-2-(3,4,5-trimethoxybenzoyl)-1-benzofuran-3-yl]acetamide] | – | – |
| 2210 ± 90 | COc1cc(C(=O)c2oc3ccccc3c2NC(=O)CI)cc(OC)c1OC [Compound 3d, 2-Iodo-N-[2-(3,4,5-trimethoxybenzoyl)-1-benzofuran-3-yl]acetamide] | – | fold more potent than the bromine 3c ([1]; antiproliferative activity, K562 and L1210 cells): 6 fold |
| 45800 ± 1500 | COc1cc(C(=O)c2oc3ccccc3c2NC(=O)CCl)cc(OC)c1OC [Compound 3b, 2-Chloro-N-[2-(3,4,5-trimethoxybenzoyl)-1-benzofuran-3-yl]acetamide] | – | – |
| 32 | COc1cc(C(=O)c2sc3c(C)cccc3c2NC(C)=O)cc(OC)c1OC [Compound 3y, N-[7-Methyl-2-(3,4,5-trimethoxybenzoyl)-1-benzothien-3-yl]acetamide] | – | – |
| 600 ± 20 | COc1cc(C(=O)c2sc3ccccc3c2NC(=O)CCl)cc(OC)c1OC [Compound 3r, 2-Chloro-N-[2-(3,4,5-trimethoxybenzoyl)-1-benzothien-3-yl]acetamide] | – | – |
| > 100000 | C=C(Br)C(=O)Nc1c(C(=O)c2cc(OC)c(OC)c(OC)c2)oc2ccc(OC)cc12 [Compound 5b, 2-Bromo-N-[5-methoxy-2-(3,4,5-trimethoxybenzoyl)-1-benzofuran-3-yl]acrylamide] | – | – |
| 490 ± 80 | COc1cc(C(=O)c2sc3c(C)cccc3c2NC(=O)CBr)cc(OC)c1OC [Compound 3aa, 2-Bromo-N-[7-methyl-2-(3,4,5-trimethoxybenzoyl)-1-benzothien-3-yl]acetamide] | – | – |
| – | COc1ccc(/C=C\c2cc(OC)c(OC)c(OC)c2)cc1O [combretastatin A-4, reference compound] | – | Inhibition of colchicine binding (tubulin): 85–90% |
| 53400 ± 2600 | COc1ccc2oc(C(=O)c3cc(OC)c(OC)c(OC)c3)c(NC(=O)CBr)c2c1 [Compound 3g, 2-Bromo-N-[5-methoxy-2-(3,4,5-trimethoxybenzoyl)-1-benzofuran-3-yl]acetamide] | – | – |
| 490 ± 30 | C=C(Br)C(=O)Nc1c(C(=O)c2cc(OC)c(OC)c(OC)c2)sc2c(C)cccc12 [Compound 5g, 2-Bromo-N-[7-methyl-2-(3,4,5-trimethoxybenzoyl)-1-benzothien-3-yl]acrylamide] | – | – |

| SMILES | IC50 [1] [nM] | IC50 [2] [nM] | other results |
| --- | --- | --- | --- |
| C=C(Br)C(=O)Nc1c(C(=O)c2cc(OC)c(OC)c(OC)c2)oc2c(OC)cccc12 [Compound 5d, 2-Bromo-N-[7-methoxy-2-(3,4,5-trimethoxybenzoyl)-1-benzofuran-3-yl]acrylamide] | 55900 ± 4600 | 26800 ± 3200 | – |
| COc1cc(C(=O)c2oc3ccccc3c2NC(=O)CBr)cc(OC)c1OC [Compound 3c, 2-Bromo-N-[2-(3,4,5-trimethoxybenzoyl)-1-benzofuran-3-yl]acetamide] | 12800 ± 510 | 4560 ± 640 | – |
| COc1cc(C(=O)c2sc3c(C)cccc3c2NC(=O)CCl)cc(OC)c1OC [Compound 3z, 2-Chloro-N-[7-methyl-2-(3,4,5-trimethoxybenzoyl)-1-benzothien-3-yl]acetamide] | 40 ± 20 | 50 | – |
| COc1cc(C(=O)c2sc3cc(C)ccc3c2NC(=O)CI)cc(OC)c1OC [Compound 3x, 2-Iodo-N-[6-methyl-2-(3,4,5-trimethoxybenzoyl)-1-benzothien-3-yl]acetamide] | 610 ± 10 | 440 ± 70 | – |
| COc1cc(C(=O)c2sc3ccccc3c2NC(=O)CI)cc(OC)c1OC [Compound 3t, 2-Iodo-N-[2-(3,4,5-trimethoxybenzoyl)-1-benzothien-3-yl]acetamide] | 760 ± 20 | 580 ± 90 | – |
| COc1cc(C(=O)c2sc3ccccc3c2NC(=O)CBr)cc(OC)c1OC [Compound 3s, 2-Bromo-N-[2-(3,4,5-trimethoxybenzoyl)-1-benzothien-3-yl]acetamide] | 610 ± 40 | 500 ± 10 | – |
| COc1cc(C(=O)c2sc3cc(C)ccc3c2NC(=O)CO[N+](=O)[O-])cc(OC)c1OC [Compound 4c, 2-{[6-Methyl-2-(3,4,5-trimethoxybenzoyl)-1-benzothien-3-yl]amino}-2-oxoethyl nitrate] | 30 ± 20 | 280 ± 30 | fold increase in potency relative to 4b ([1]; against K562 cells): 20 fold |
| C=C(Br)C(=O)Nc1c(C(=O)c2cc(OC)c(OC)c(OC)c2)oc2ccccc12 [Compound 5a, 2-Bromo-N-[2-(3,4,5-trimethoxybenzoyl)-1-benzofuran-3-yl]acrylamide] | 5100 ± 70 | 530 | fold more active than amino counterpart 2a ([2]; against L1210 cells): 60 fold |
| COc1ccc2oc(C(=O)c3cc(OC)c(OC)c(OC)c3)c(NC(=O)CI)c2c1 [Compound 3h, 2-Iodo-N-[5-methoxy-2-(3,4,5-trimethoxybenzoyl)-1-benzofuran-3-yl]acetamide] | 49200 ± 1800 | 520 ± 30 | – |
| COc1cc(C(=O)c2oc3c(OC)cccc3c2NC(=O)CI)cc(OC)c1OC [Compound 3p, 2-Iodo-N-[7-methoxy-2-(3,4,5-trimethoxybenzoyl)-1-benzofuran-3-yl]acetamide] | 6960 ± 1120 | 42800 ± 3770 | – |
| C=C(Br)C(=O)Nc1c(C(=O)c2cc(OC)c(OC)c(OC)c2)sc2cc(C)ccc12 [Compound 5f, 2-Bromo-N-[6-methyl-2-(3,4,5-trimethoxybenzoyl)-1-benzothien-3-yl]acrylamide] | 940 ± 60 | 59 | – |
